Experimental data reported in PMC4141080 (FEBS Open Bio, 2014).

Experiments:
Type in all cases: biochemical, Aplysia kurodai
Conditions in all cases: standard assay 37 °C; pH of kinetics not told
[1] = test system: ApAGL74 (74-kDa α-glucosidase); assay: fluorometric 4-methylumbelliferone release
How it was run: (§1)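 Each α-glucosidase was purified from sea hare digestive fluid. The fluid was squeezed from the stomach lumen, cut with 0–60% ammonium sulfate, then run through ion-exchange, phenyl-Sepharose, Sephacryl S-100 and Mono Q chromatography, with purity checked by SDS–PAGE. Substrate was 4-MU-α-glucoside. Released 4-methylumbelliferone was read fluorometrically (ex 365 nm, em 450 nm). One unit releases 1 μmol 4-methylumbelliferone/min at 37 °C.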

[2] = test system: ApAGL86 (86-kDa α-glucosidase); assay: fluorometric 4-methylumbelliferone release
How it was run: as §1

[3] = test system: ApAGL74 (74-kDa α-glucosidase); assay: glucose release
How it was run: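 The α-glucosidase was purified chromatographically from the ammonium sulfate (0–60%) fraction of stomach-lumen digestive fluid of sea hare. Glucose liberated from substrate was quantified with a glucose oxidase-based kit.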

[4] = test system: ApAGL86 (86-kDa α-glucosidase); assay: glucose release

SMILES | Km [1] | Km [2] | Km [3] | Km [4]
Cc1cc(=O)oc2cc(O[C@H]3O[C@H](CO)[C@@H](O)[C@H](O)[C@H]3O)ccc12 [4MU-α-glucoside] | 0.0479 ± 0.0106 mM | 0.412 ± 0.006 mM | – | –
OC[C@H]1O[C@H](OC[C@H]2OC(O)[C@H](O)[C@@H](O)[C@@H]2O)[C@H](O)[C@@H](O)[C@@H]1O (stereo partly shown) [Isomaltose] | – | – | 14.2 ± 0.9 mM | 16.5 ± 0.05 mM
OC[C@H]1O[C@H](O[C@H]2[C@H](O)[C@@H](O)C(O)O[C@@H]2CO)[C@H](O)[C@@H](O)[C@@H]1O (stereo partly shown) [Maltose] | – | – | 4.98 ± 0.06 mM | –
OC[C@H]1O[C@@](CO)(O[C@H]2O[C@H](CO)[C@@H](O)[C@H](O)[C@H]2O)[C@@H](O)[C@@H]1O [Sucrose] | – | – | 31.7 ± 2.1 mM | 33.6 ± 1.55 mM
